Data set [1] is filed under the species Danio rerio. In words: Modulation of neurological behavior in zebrafish assessed as effect on touch response by high-throughput screening. The format is functional, organism-based. The essentials: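 Zebrafish embryos were raised in E3 medium buffered with 10 mM HEPES, in the dark at 28 °C. At 28 hpf, groups of 8–10 were placed in 96-well plates, then kept dark at 25 °C during chemical treatment. After the photomotor assay, each animal was touched with a fine plastic probe and observed under a dissecting microscope. Wells were scored normal, toxic, sedative (no touch response but healthy heartbeat and circulation) or other.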

The species named for data set [2] is Danio rerio. In words: Modulation of neurological behavior in zebrafish assessed as robist increase in high intensity light-induced motor response at < 10 uM by photomotor response assay. The data set is classed as functional, organism-based. A digest of the protocol:
(§1)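 Embryos raised in HEPES (10 mM)-buffered E3 in the dark at 28 °C, then distributed at 28 hpf in groups of 8–10 per well of 96-well plates in E3 and held in the dark at 25 °C for chemical exposure. Light pulses were delivered while 1000 video frames were recorded at 33 fps. Motion index quartiles (Q1, Q3) in seven time periods were converted to pseudo z-scores against control wells.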

Data set [3] is filed under the species Danio rerio. In words: Modulation of neurological behavior in zebrafish assessed as robist increase in high intensity light-induced motor response at 10 to 100 uM by photomotor response assay. The data set is classed as functional, organism-based. A digest of the protocol: as §1
Data set [4] is described as follows: Inhibition of MAO at 10 uM by plate-reader assay.
Data set [5] addresses T1, Acetylcholinesterase (Homo sapiens, UniProt P22303). In words: Inhibition of AChE.
Data set [6] can be described thus: Ratio of pargyline IC50 to compound IC50 for MAO.
For data set [7], the species on record is Danio rerio. In words: Modulation of neurological behavior in zebrafish assessed as prolongation of high intensity light-induced motor response at 10 to 100 uM by photomotor response assay. The data set is classed as functional, organism-based. The essentials:
(§2)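 Zebrafish embryos were raised in E3 medium buffered with 10 mM HEPES, in the dark at 28 °C. At 28 hpf, 8–10 per well went into 96-well plates, held dark at 25 °C for chemical treatment. For each well, 1000 video frames were recorded at 33 fps, with light stimuli. A motion index was computed from frame-to-frame pixel-intensity differences. Q1 and Q3 of this index over seven time periods gave fourteen pseudo z-scores versus control wells.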

Data set [8] is described as follows: Inhibition of MAO by plate-reader assay.
In data set [9] the target is Acetylcholinesterase (Danio rerio, UniProt Q9DDE3). In words: Inhibition of AChE in zebrafish embryo.
Data set [10] addresses T1, Acetylcholinesterase. In words: Inhibition of AChE at 10 uM.
Data set [11] is filed under the species Danio rerio. In words: Anxiolytic activity in zebrafish assessed as decrease in high intensity light-induced motor behavior at 10 to 100 uM by photomotor response assay. The data set is classed as functional, organism-based. A digest of the protocol:
as §1

Data set [12] is filed under the species Danio rerio. In words: Anxiolytic activity in zebrafish assessed as decrease in high intensity light-induced motor behavior at <10 uM by photomotor response assay. The format is functional, organism-based. A digest of the protocol:
as §1

The species named for data set [13] is Danio rerio. In words: Modulation of neurological behavior in zebrafish assessed as prolongation of high intensity light-induced motor response at < 10 uM by photomotor response assay. The format is functional, organism-based. A digest of the protocol:
as §2

For data set [14], the species on record is Danio rerio. In words: Psychostimulant activity in zebrafish assessed as increase in high intensity light-induced motor response at 10 to 100 uM by photomotor response assay. The data set is classed as functional, organism-based. A digest of the protocol:
as §2

The species entered for data set [15] is Danio rerio. In words: Psychostimulant activity in zebrafish assessed as increase in high intensity light-induced motor response at < 10 uM by photomotor response assay. The data set is classed as functional, organism-based. The essentials:
as §2

For data set [16], the species on record is Danio rerio. In words: Toxicity in zebrafish assessed as mortality at 100 uM. The following applies: in vivo. The data set is classed as organism-based. A digest of the protocol: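 Embryos were treated in 96-well plates, 8–10 per well, then scored after the photomotor assay under a dissecting microscope. Scoring covered developmental retardation, morphological defects, heart morphology, rate and circulation, response to touch with a fine plastic probe, and overall appearance. Wells were classed as normal, toxic, sedative or other.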

Molecules are shown by their SMILES. The source made the active and inactive calls. The rule behind the calls is not given here.

T1 sequence (P22303 whole entry): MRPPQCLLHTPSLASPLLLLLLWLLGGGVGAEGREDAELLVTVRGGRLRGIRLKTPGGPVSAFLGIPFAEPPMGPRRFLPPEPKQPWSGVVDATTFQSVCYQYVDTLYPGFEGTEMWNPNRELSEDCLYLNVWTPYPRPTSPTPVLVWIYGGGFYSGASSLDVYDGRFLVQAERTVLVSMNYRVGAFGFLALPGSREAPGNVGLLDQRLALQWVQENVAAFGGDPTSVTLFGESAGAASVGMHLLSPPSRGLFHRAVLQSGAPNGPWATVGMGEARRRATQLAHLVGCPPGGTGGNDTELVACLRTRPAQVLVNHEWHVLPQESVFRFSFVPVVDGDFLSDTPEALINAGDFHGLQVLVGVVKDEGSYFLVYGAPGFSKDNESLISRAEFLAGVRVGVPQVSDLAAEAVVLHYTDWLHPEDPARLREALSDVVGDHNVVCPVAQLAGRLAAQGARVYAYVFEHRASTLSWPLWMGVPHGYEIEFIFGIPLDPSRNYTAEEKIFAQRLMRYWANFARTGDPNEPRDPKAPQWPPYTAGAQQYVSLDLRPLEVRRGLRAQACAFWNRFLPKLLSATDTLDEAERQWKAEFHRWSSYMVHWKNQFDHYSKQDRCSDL
Chain of Acetylcholinesterase (Danio rerio, UniProt Q9DDE3) (Q9DDE3 whole entry): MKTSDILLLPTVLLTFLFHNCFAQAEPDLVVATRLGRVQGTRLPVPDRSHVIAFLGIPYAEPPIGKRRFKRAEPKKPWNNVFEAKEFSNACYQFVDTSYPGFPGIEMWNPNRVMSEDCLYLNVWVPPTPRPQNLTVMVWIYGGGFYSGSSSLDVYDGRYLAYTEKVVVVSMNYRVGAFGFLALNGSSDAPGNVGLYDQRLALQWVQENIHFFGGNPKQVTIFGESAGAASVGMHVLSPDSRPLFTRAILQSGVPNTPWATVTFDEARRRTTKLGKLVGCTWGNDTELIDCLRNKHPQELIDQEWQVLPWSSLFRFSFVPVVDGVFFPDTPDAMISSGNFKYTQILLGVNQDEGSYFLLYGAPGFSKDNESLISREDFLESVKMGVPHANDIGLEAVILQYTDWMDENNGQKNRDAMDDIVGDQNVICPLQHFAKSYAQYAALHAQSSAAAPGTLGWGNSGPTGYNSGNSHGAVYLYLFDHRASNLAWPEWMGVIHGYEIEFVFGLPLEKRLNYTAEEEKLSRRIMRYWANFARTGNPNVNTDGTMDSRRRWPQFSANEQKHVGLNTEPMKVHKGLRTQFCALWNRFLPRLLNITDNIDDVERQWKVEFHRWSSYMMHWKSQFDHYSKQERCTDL

Turning to `O=C(Oc1ccc2c3c(c(=O)oc2c1)CCCC3)c1ccccc1`, in the data set listed under Danio rerio [1], the result was Active.
For the compound `O=[N+]([O-])c1ccc2nc(N3CCNCC3)ccc2c1`, the outcome in the data set filed under Danio rerio [1] and in the data set filed under Danio rerio [3] was Active. Further, the outcome in the data set listed under Danio rerio [2] was inactive.
`CC(C)(C)NCC(O)c1cc(Cl)c(N)c(Cl)c1` (centres undefined): the result in the data set listed under Danio rerio [1] was Active.
Regarding `CC(=O)CC(c1ccccc1)c1c(O)c2ccccc2oc1=O` (centres undefined), the inhibition (as a rule, the relative decrease from the control value, in per cent) in data set [4] is “inactive”. Besides, the outcome in the data set filed under Danio rerio [1] was Active.
Consider `O=C(CCCN1C(=O)c2ccccc2C1=O)N1CCCCCC1`, for which the half-maximal inhibitory concentration (IC50) (in general, the concentration needed to halve the response being measured) at Acetylcholinesterase [5] is 500 nM. The result in the data set filed under Danio rerio [1] was Active.
Take `O=C(CNC(=O)OCc1ccccc1)Oc1cc2oc(=O)c3c(c2cc1Cl)CCC3`: in data set [6], the Ratio IC50 worked out at 100. For the same compound, in data set [4], the inhibition worked out at 0%.
As to `C[n+]1ccccc1C=NO`, in the data set filed under Danio rerio [7], the result was Active.
Consider `CC(C)(C)OC(=O)NCC(=O)Oc1cc2oc(=O)c3c(c2cc1Cl)CCC3`, for which the Ratio IC50 in data set [6] came to 100. This compound also registered an IC50 in [8] of 500 nM.
For `CC(C)(C)OC(=O)NCCC(=O)Oc1cc2oc(=O)c3c(c2cc1Cl)CCCC3`, in that order: 100 and 10000 nM.
Take `O=C1c2ccccc2-c2nc3ncnn3c(-c3ccccc3Cl)c21`: the IC50 at Acetylcholinesterase [9] is 500 nM. For the same compound, the outcome in the data set filed under Danio rerio [1] was Active. The inhibition result on Acetylcholinesterase [10] is “inactive”.
As for `CN1C(=O)CN=C(c2ccccc2)c2cc(Cl)ccc21`, in the data set listed under Danio rerio [11], the inhibition entry was “Active”. For the same compound, in the data set listed under Danio rerio [12], the inhibition result was “inactive”. The result in the data set filed under Danio rerio [1] was Active.
Turning to `CN1CCc2cccc3c2[C@H]1Cc1ccc(O)c(O)c1-3`, the result in the data set filed under Danio rerio [13] was inactive. For the same compound, the outcome in the data set listed under Danio rerio [1] and in the data set filed under Danio rerio [7] was Active.
Turning to `C#CCN(C)Cc1ccccc1`, the result in the data set listed under Danio rerio [1] was Active.
`CN1[C@@H]2CC[C@H]1C[C@@H](OC(=O)C(CO)c1ccccc1)C2` (some centres undefined): the outcome in the data set filed under Danio rerio [7] was Active.
Take `CNC(=O)Oc1ccc2c(c1)[C@]1(C)CCN(C)[C@@H]1N2C`: the result in the data set listed under Danio rerio [1] was Active.
As to `CC(C)(C)OC(=O)NCCC(=O)Oc1cc2oc(=O)c3c(c2cc1Cl)CCC3`, the Ratio IC50 in data set [6] turned out to be 100. The IC50 in data set [8] is 1000 nM.
With `COC(=O)c1ccc(COc2cc(C)ccc2C(=O)Oc2ccc3c4c(c(=O)oc3c2)CCCC4)o1`, the Ratio IC50 in data set [6] was found to be 100.
In the case of `CC(C)NCC(O)c1ccc(O)c(O)c1` (centres undefined), the result in the data set filed under Danio rerio [14] and in the data set filed under Danio rerio [1] was Active. The result in the data set filed under Danio rerio [15] and in the data set filed under Danio rerio [12] was inactive.
With `C[C@]12CC[C@H](O)C[C@H]1CC[C@@H]1[C@@H]2CC[C@]2(C)[C@@H](C3=CC(=O)OC3)CC[C@]12O` [DIGITOXIGENIN], the Activity entry in the data set listed under Danio rerio [16] was “Toxic”. Moreover, in the data set filed under Danio rerio [1], the outcome was Active.
Regarding `Cc1cc2c(OCC(CNC(C)(C)C)OC(=O)c3ccccc3)cccc2[nH]1` (centres undefined), the result in the data set filed under Danio rerio [7] was Active.
With `CNC[C@H](O)c1ccc(O)c(O)c1`, in the data set listed under Danio rerio [1], the outcome was Active.

(Values after ChEMBL document CHEMBL1212809, “Rapid behavior-based identification of neuroactive small molecules in the zebrafish” (Nat Chem Biol, 2010).)
